Laboratory results as given in ChEMBL document CHEMBL1152300, “Ligand specificity of constitutive androstane receptor as probed by induced-fit docking and mutagenesis” (J Med Chem, 2008).

Experiments:
[1] = target: T1, Nuclear receptor subfamily 1 group I member 3 (Mus musculus, UniProt O35627); assay: Enhancement of steroid receptor coactivator 1 binding to wild type mouse CAR expressed in HEK293 cells at 2 uM by yeast two-hybrid assay; conditions: hek293, 2 µM
T1 sequence (O35627 whole entry): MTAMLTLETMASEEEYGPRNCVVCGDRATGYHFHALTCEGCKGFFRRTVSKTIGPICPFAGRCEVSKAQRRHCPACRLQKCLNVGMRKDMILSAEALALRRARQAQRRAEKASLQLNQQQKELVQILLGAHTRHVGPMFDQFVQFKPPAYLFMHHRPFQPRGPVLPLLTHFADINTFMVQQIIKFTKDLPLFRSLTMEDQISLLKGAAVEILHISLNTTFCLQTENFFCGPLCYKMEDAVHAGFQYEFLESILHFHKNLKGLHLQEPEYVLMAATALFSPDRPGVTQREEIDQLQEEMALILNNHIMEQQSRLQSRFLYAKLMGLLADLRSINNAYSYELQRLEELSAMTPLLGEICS

[2] = target: T2, Nuclear receptor subfamily 1 group I member 3 (Mus musculus, UniProt O35627, I252L); assay: (§1) Enhancement of steroid receptor coactivator 1 binding to mouse CAR I252L mutant […] at 10 uM by yeast two-hybrid assay; format: cell-based
In short: (§2)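 Yeast two-hybrid: yeast expressing wild-type or mutant mouse CAR LBD plus SRC-1 or NCoR, selected on SD medium lacking Leu and Trp. Pooled colonies treated with DMSO or test chemical for 3.5 h. β-Galactosidase normalized to cell density. SRC-1 reference: wild-type + DMSO = 100. NCoR reference: 10 µM androstenol = 100. Mean ± SD, two independent determinations, each in triplicate.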

[3] = target: T3, Nuclear receptor subfamily 1 group I member 3 (Mus musculus, UniProt O35627, L212A); assay: Activation of mouse CAR L212A mutant expressed in HEK293 cells at 10 uM by mammalian one-hybrid assay; format: cell-based; conditions: hek293, 10 µM
[4] = target: Nuclear receptor subfamily 1 group I member 3 (Mus musculus, UniProt O35627, N175A); assay: Enhancement of steroid receptor co-activator 1 binding to mouse CAR N175A mutant […] at 10 uM by yeast two-hybrid assay; format: cell-based
[5] = target: Nuclear receptor subfamily 1 group I member 3 (Mus musculus, UniProt O35627, S251L); assay: Effect on steroid receptor coactivator 1 binding to mouse CAR S251L mutant […] at 10 uM by yeast two-hybrid assay; format: cell-based; conditions: read-out: Activity
In short: (§3)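 Yeast two-hybrid assay. Yeast co-expressing wild-type or mutant mouse CAR LBD and the SRC-1 partner were selected on SD plates lacking leucine and tryptophan. Random colonies were pooled and amplified, then treated with DMSO or test chemical for 3.5 h. β-galactosidase activity was normalized to cell density and set relative to wild-type mCAR + SRC-1 with DMSO (=100). Mean ± standard deviation of two determinations, each in triplicate.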

[6] = target: Nuclear receptor subfamily 1 group I member 3 (Mus musculus, UniProt O35627, Y336A); conditions: HEK293, mouse, read-out: Activity
[7] = target: T4, Nuclear receptor subfamily 1 group I member 3 (Mus musculus, UniProt O35627, T350M); conditions: HEK293, mouse, read-out: Activity
[8] = target: T1, Nuclear receptor subfamily 1 group I member 3; assay: Enhancement of steroid receptor coactivator 1 binding to wild type mouse CAR expressed in HEK293 cells at 1 uM by yeast two-hybrid assay; conditions: read-out: FC
[9] = target: Nuclear receptor subfamily 1 group I member 3 (Mus musculus, UniProt O35627, H213A); conditions: HEK293, mouse
[10] = target: T5, Nuclear receptor subfamily 1 group I member 3 (Mus musculus, UniProt O35627, T350A); conditions: HEK293, mouse
[11] = target: T5, Nuclear receptor subfamily 1 group I member 3; assay: Decrease in nuclear co-repressor receptor binding to mouse CAR T350A mutant […] at 10 uM by yeast two-hybrid assay; format: cell-based; parameters: scale not given: the % may be the effect or the level left
[12] = target: T2, Nuclear receptor subfamily 1 group I member 3; assay: as §1; format: cell-based; remark: listed apart in the source
[13] = target: T4, Nuclear receptor subfamily 1 group I member 3; conditions: HEK293, mouse
[14] = target: T6, Nuclear receptor subfamily 1 group I member 3 (Mus musculus, UniProt O35627, L253F); assay: Decrease in mouse CAR L253F mutant activation expressed in HEK293 cells at 10 uM by mammalian one-hybrid assay; format: cell-based; conditions: read-out: Activity
In short: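 GAL4-DBD fused to mouse CAR LBD (residues 118-358), wild-type or point mutant, cotransfected with UASx4-tk-luc reporter and pCMVβ into HEK293 cells. Cells were exposed to final 1 µM, 2 µM or 10 µM test chemical, or 0.1% v/v DMSO, for 24 h after transfection. Luciferase was normalized to β-galactosidase and set against empty GAL4 vector (=1.0). Mean ± standard deviation, three independent experiments.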

[15] = target: T7, Nuclear receptor subfamily 1 group I member 3 (Mus musculus, UniProt O35627, F171A); conditions: HEK293, mouse
[16] = target: T7, Nuclear receptor subfamily 1 group I member 3; assay: Activation of mouse CAR F171A mutant expressed in HEK293 cells at 10 uM by mammalian one-hybrid assay; format: cell-based; conditions: hek293, 10 µM
[17] = target: T1, Nuclear receptor subfamily 1 group I member 3; assay: Enhancement of steroid receptor coactivator 1 binding to wild type mouse CAR expressed in HEK293 cells at 10 uM by yeast two-hybrid assay; conditions: for fold induction at 10 µM: HEK293, mouse, read-out: FC
[18] = target: T6, Nuclear receptor subfamily 1 group I member 3; conditions: HEK293, mouse
[19] = target: T8, Nuclear receptor subfamily 1 group I member 3 (Mus musculus, UniProt O35627, L353A); assay: Effect on steroid receptor coactivator 1 binding to mouse CAR L353A mutant […] at 10 uM by yeast two-hybrid assay; format: cell-based; conditions: read-out: Activity; in short: as §3
[20] = target: T1, Nuclear receptor subfamily 1 group I member 3; assay: Activation of wild type mouse CAR expressed in HEK293 cells at 10 uM by mammalian one-hybrid transactivation assay; conditions: hek293, 10 µM
[21] = target: T1, Nuclear receptor subfamily 1 group I member 3; assay: Increase in nuclear co-repressor receptor binding to wild type mouse CAR expressed in […] cells at 2 uM by yeast two-hybrid assay; format: cell-based; in short: as §2
[22] = target: T3, Nuclear receptor subfamily 1 group I member 3; assay: Decrease in nuclear co-repressor receptor binding to mouse CAR L212A mutant […] at 10 uM by yeast two-hybrid assay; format: cell-based; parameters: scale not given: the % may be the effect or the level left
[23] = target: T8, Nuclear receptor subfamily 1 group I member 3; assay: Decrease in nuclear co-repressor receptor binding to mouse CAR L353A mutant […] at 10 uM by yeast two-hybrid assay; format: cell-based; conditions: read-out: Activity
In short: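 Yeast expressing wild-type or mutant mouse CAR LBD plus NCoR, selected on SD plates lacking leucine and tryptophan. Pooled colonies treated with DMSO or compound for 3.5 h. β-Galactosidase activity normalized to cell density. Reference is 10 µM androstenol (=100). Mean ± SD of two independent determinations, each in triplicate.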

T5 sequence (O35627 whole entry T350A): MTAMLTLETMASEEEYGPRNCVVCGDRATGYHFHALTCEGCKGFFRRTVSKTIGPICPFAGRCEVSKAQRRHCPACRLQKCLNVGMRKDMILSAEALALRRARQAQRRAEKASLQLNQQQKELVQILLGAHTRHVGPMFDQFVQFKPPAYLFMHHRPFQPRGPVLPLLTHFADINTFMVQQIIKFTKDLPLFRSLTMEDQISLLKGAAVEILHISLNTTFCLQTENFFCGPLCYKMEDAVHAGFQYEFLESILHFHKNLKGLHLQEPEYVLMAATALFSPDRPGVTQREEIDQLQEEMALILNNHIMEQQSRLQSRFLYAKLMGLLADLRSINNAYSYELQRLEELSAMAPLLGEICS
T8 sequence (O35627 whole entry L353A): as the sequence (O35627 whole entry T350A) above, with A350T, L353A counted along it
T6 sequence (O35627 whole entry L253F, the tested form may be a part): as the sequence (O35627 whole entry T350A) above, with L253F, A350T counted along it
Sequence of Nuclear receptor subfamily 1 group I member 3 (Mus musculus, UniProt O35627, H213A) (O35627 whole entry H213A): as the sequence (O35627 whole entry T350A) above, with H213A, A350T counted along it
Sequence of Nuclear receptor subfamily 1 group I member 3 (Mus musculus, UniProt O35627, Y336A) (O35627 whole entry Y336A): as the sequence (O35627 whole entry T350A) above, with Y336A, A350T counted along it
Sequence of Nuclear receptor subfamily 1 group I member 3 (Mus musculus, UniProt O35627, S251L) (O35627 whole entry S251L, the tested form may be a part): as the sequence (O35627 whole entry T350A) above, with S251L, A350T counted along it
T3 sequence (O35627 whole entry L212A): as the sequence (O35627 whole entry T350A) above, with L212A, A350T counted along it
Sequence of Nuclear receptor subfamily 1 group I member 3 (Mus musculus, UniProt O35627, N175A) (O35627 whole entry N175A): as the sequence (O35627 whole entry T350A) above, with N175A, A350T counted along it
T4 sequence (O35627 whole entry T350M): as the sequence (O35627 whole entry T350A) above, with A350M counted along it
T2 sequence (O35627 whole entry I252L, the tested form may be a part): as the sequence (O35627 whole entry T350A) above, with I252L, A350T counted along it
T7 sequence (O35627 whole entry F171A): as the sequence (O35627 whole entry T350A) above, with F171A, A350T counted along it

Structure (SMILES)	FC [1]	Activity [2]	Activity [3] [%]	Activity [4]	fold induction at 1 µM [8]	inhibition at 10 µM [14] [%]	Activity [16] [%]	fold induction at 10 µM [17]	fold change (FC) [21]	activity at 10 µM [5] [%]	inhibition at 10 µM [6] [%]	inhibition at 10 µM [7] [%]	activity at 10 µM [9] [%]	activity at 10 µM [10] [%]	Activity [11]	Activity [12]	activity at 10 µM [13] [%]	activity at 10 µM [15] [%]	activity at 10 µM [18] [%]	activity at 10 µM [19] [%]	also measured
Clc1cnc(Oc2ccc(Oc3ncc(Cl)cc3Cl)cc2)c(Cl)c1	2.5				2.5			2.5													
C[C@]12CC[C@@H](O)C[C@@H]1CC[C@@H]1[C@@H]2CC[C@]2(C)C=CC[C@@H]12 [ANDROSTENOL]				> 150%		< 50				< 50	≥ 50	≥ 50	< 50	< 50	>= 50%	> 150%	< 50	< 50	< 50	< 50	Activity [22]: >= 50%; Activity ([17]; mouse, hek293, 10 µM): Not Active; inhibition at 10 µM [23]: ≥ 50%
COc1ccc(C(c2ccc(OC)cc2)C(Cl)(Cl)Cl)cc1 [METHOXYCHLOR]	2.5	>= 50%	50		2.5		< 50	2.5	4	< 50	≥ 50	≥ 50	< 50	< 50	>= 50%	>= 50%	< 50	< 50	< 50	< 50	Activity [22]: >= 50%; inhibition at 10 µM [23]: ≥ 50%; fold change (FC) [20]: 1.4

Now from value to compound, other results behind:

FC [1]	Activity [2]	Activity [3] [%]	Activity [4]	fold induction at 1 µM [8]	inhibition at 10 µM [14] [%]	Activity [16] [%]	fold induction at 10 µM [17]	fold change (FC) [21]	Structure (SMILES)	activity at 10 µM [5] [%]	inhibition at 10 µM [6] [%]	inhibition at 10 µM [7] [%]	activity at 10 µM [9] [%]	activity at 10 µM [10] [%]	Activity [11]	Activity [12]	activity at 10 µM [13] [%]	activity at 10 µM [15] [%]	activity at 10 µM [18] [%]	activity at 10 µM [19] [%]	also measured
2.5	>= 50%	50	>= 50%	2.5	< 50	> 100	2.5	4	COc1ccc(C(=O)CCCc2ccccc2)cc1	< 50	≥ 50	≥ 50	< 50	< 50	>= 50%	> 150%	< 50	< 50	< 50	< 50	fold change (FC) [20]: 1.4
2.5	> 50%	< 50	> 150%	2.5	< 50	> 100	2.5	4	COc1ccccc1CC(CC(=O)Cc1ccccc1)OC (configuration not stated)	< 50	≥ 50	≥ 50	< 50	< 50	>= 50%	>= 50%		< 50	< 50	< 50	Activity [22]: >= 50%; inhibition at 10 µM [23]: ≥ 50%; fold change (FC) [20]: 2
2.5				2.5			2.5	4	Clc1ccccc1C(c1ccccc1)(c1ccccc1)n1ccnc1 [CLOTRIMAZOLE]												
